In ChEMBL document CHEMBL4393719, “Tetrahydro-3-benzazepines with fluorinated side chains as NMDA and σ1 receptor antagonists: Synthesis, receptor affinity, selectivity and antiallodynic activity” (Eur J Med Chem, 2019):
pKi: −log10 of the molar value.

system: not listed separately; assay: Displacement of [3H] ifenprodil from GluN2B/GluN1a (unknown origin) expressed in mouse L(tk-) cell membranes incubated for 120 mins by scintillation counting method; set-up: species or system Homo sapiens; settings: not given
Method in brief: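 Membranes from mouse L(tk-) cells co-transfected with dexamethasone-inducible GluN1a/GluN2B (1:5), induced 24 h with 4 μM dexamethasone plus 4 μM ketamine.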

Row | SMILES | pKi
1 | OC1CN(CCC(F)Cc2ccccc2)CCc2cc(OCc3ccccc3)ccc21 (stereo unspecified) | 6.09
2 | OC(CN1CCC(Cc2ccc(F)cc2)CC1)c1ccc(Cl)cc1 (stereo unspecified) [ELIPRODIL] | 7.89
3 | OC1CN(CC(F)CCc2ccccc2)CCc2cc(OCc3ccccc3)ccc21 (stereo unspecified) | 6.11
4 | COc1ccc2c(c1)CCN(CC(F)CCc1ccccc1)CC2 (stereo unspecified) | 6.22
5 | FC(CCOc1ccc2c(c1)CCN(CCC(F)Cc1ccccc1)CC2)Cc1ccccc1 (stereo unspecified) | 6.60
6 | Oc1ccc2c(c1)CCN(CCC(F)Cc1ccccc1)CC2 (single isomer, unassigned; (+)) | 7.27
7 | Oc1ccc2c(c1)CCN(CCC(F)Cc1ccccc1)CC2O (stereo unspecified) | 6.37
8 | Oc1ccc2c(c1)CCN(CCCCc1ccccc1)CC2 | 8.00
9 | Oc1ccc2c(c1)CCN(CC(F)CCc1ccccc1)CC2 (stereo unspecified) | 7.07
10 | OC1CN(CCCCc2ccccc2)CCc2cc(OCc3ccccc3)ccc21 (stereo unspecified) | 6.30

target: Sigma non-opioid intracellular receptor 1 (Cavia porcellus, UniProt Q60492); assay type: cell membranes; settings: not given;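 note: radioligand displacement of [3H]-(+)-pentazocine from guinea pig brain cortex membranes, 120 min incubation, bound radioactivity read by scintillation counting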
Sequence (Q60492 whole entry): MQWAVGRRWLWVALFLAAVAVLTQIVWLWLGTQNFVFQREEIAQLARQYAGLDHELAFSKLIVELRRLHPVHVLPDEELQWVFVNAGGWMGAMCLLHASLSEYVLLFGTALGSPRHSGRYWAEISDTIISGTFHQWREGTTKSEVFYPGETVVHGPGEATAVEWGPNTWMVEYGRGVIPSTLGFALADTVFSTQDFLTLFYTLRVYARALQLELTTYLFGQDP

Row | SMILES | pKi
11 | OC1CN(CC(F)CCc2ccccc2)CCc2cc(OCc3ccccc3)ccc21 (stereo unspecified) | 6.41
12 | COc1ccc2c(c1)CCN(CC(F)CCc1ccccc1)CC2 (stereo unspecified) | 6.67
13 | Oc1ccc2c(c1)CCN(CC(F)CCc1ccccc1)CC2 (stereo unspecified) | 7.15

The next lines start with the values.

Row | pKi | SMILES
14 | 6.74 | OC1CN(CCC(F)Cc2ccccc2)CCc2cc(OCc3ccccc3)ccc21 (stereo unspecified)
15 | 6.73 | FC(CCOc1ccc2c(c1)CCN(CCC(F)Cc1ccccc1)CC2)Cc1ccccc1 (stereo unspecified)
16 | 8.00 | Oc1ccc2c(c1)CCN(CCC(F)Cc1ccccc1)CC2 (single isomer, unassigned; (+))
17 | 5.85 | Oc1ccc2c(c1)CCN(CCC(F)Cc1ccccc1)CC2O (stereo unspecified)
18 | 7.49 | Oc1ccc2c(c1)CCN(CCCCc1ccccc1)CC2

target: T1, Sigma intracellular receptor 2 (Rattus norvegicus, UniProt Q5U3Y7); assay: Displacement of [3H]-di-o-tolylguanidine from sigma2 receptor in rat liver membranes incubated for 120 mins by scintillation counting method; assay type: cell membranes; settings: not given
T1 sequence (Q5U3Y7 whole entry): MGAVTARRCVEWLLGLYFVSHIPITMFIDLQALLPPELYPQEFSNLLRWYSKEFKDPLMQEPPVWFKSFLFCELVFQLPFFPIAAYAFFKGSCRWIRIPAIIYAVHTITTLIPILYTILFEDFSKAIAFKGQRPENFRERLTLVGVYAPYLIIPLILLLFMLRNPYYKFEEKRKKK

Row | SMILES | pKi
19 | OC1CN(CC(F)CCc2ccccc2)CCc2cc(OCc3ccccc3)ccc21 (stereo unspecified) | 5.85
20 | COc1ccc2c(c1)CCN(CC(F)CCc1ccccc1)CC2 (stereo unspecified) | 6.13
21 | Oc1ccc2c(c1)CCN(CC(F)CCc1ccccc1)CC2 (stereo unspecified) | 6.82

Further lines, results first:

Row | pKi | SMILES
22 | 5.74 | OC1CN(CCC(F)Cc2ccccc2)CCc2cc(OCc3ccccc3)ccc21 (stereo unspecified)
23 | 6.19 | FC(CCOc1ccc2c(c1)CCN(CCC(F)Cc1ccccc1)CC2)Cc1ccccc1 (stereo unspecified)
24 | 7.31 | Oc1ccc2c(c1)CCN(CCC(F)Cc1ccccc1)CC2 (single isomer, unassigned; (+))
25 | 6.89 | Oc1ccc2c(c1)CCN(CCC(F)Cc1ccccc1)CC2O (stereo unspecified)
26 | 7.92 | Oc1ccc2c(c1)CCN(CCCCc1ccccc1)CC2

system: not listed separately; assay: Selectivity ratio of Ki for sigma2 receptor in rat liver membranes to ratio of Ki for GluN2B/GluN1a (unknown origin) expressed in mouse L(tk-) cell membranes; assay type: cell-based; settings: not given

Row | SMILES | Ratio Ki
27 | OC1CN(CCC(F)Cc2ccccc2)CCc2cc(OCc3ccccc3)ccc21 (stereo unspecified) | 2
28 | OC1CN(CC(F)CCc2ccccc2)CCc2cc(OCc3ccccc3)ccc21 (stereo unspecified) | 2
29 | OC1CN(CCCCc2ccccc2)CCc2cc(OCc3ccccc3)ccc21 (stereo unspecified) | 2

system: not listed separately; assay: Selectivity ratio of Ki for sigma1 receptor in guinea pig brain cortex membranes to ratio of Ki for GluN2B/GluN1a (unknown origin) expressed in mouse L(tk-) cell membranes; assay type: cell-based; settings: not given

Row | SMILES | Ratio Ki
30 | Oc1ccc2c(c1)CCN(CCC(F)Cc1ccccc1)CC2O (stereo unspecified) | 2 to 3
31 | Oc1ccc2c(c1)CCN(CCCCc1ccccc1)CC2 | 2 to 3

organism: Sus scrofa; settings: at 1 µM

Row | SMILES | inhibition [%]
32 | OC1CN(CCC(F)Cc2ccccc2)CCc2cc(OCc3ccccc3)ccc21 (stereo unspecified) | 0
33 | OC1CN(CC(F)CCc2ccccc2)CCc2cc(OCc3ccccc3)ccc21 (stereo unspecified) | 0
34 | COc1ccc2c(c1)CCN(CC(F)CCc1ccccc1)CC2 (stereo unspecified) | 0
35 | Oc1ccc2c(c1)CCN(CCC(F)Cc1ccccc1)CC2O (stereo unspecified) | 8
36 | Oc1ccc2c(c1)CCN(CC(F)CCc1ccccc1)CC2 (stereo unspecified) | 0
